Bioassay records (PubChem BioAssay)
Platelet DG rel: inhibitors of platelet dense granule secretion, primary screen, cell-based, MLPCN, human platelets | human platelet-rich plasma, SFLLRN dense granule ATP release, luminescence | AID 1663, 2009 | 300,000 compounds, 0.22% hits | inhibition, %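 (compounds screened at 7.5 µM in platelet-rich plasma)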;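 active means mean replicate score, as percent of positive control, at or above 50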
STAT1 inh: STAT1 signaling inhibitors, primary screen, cell-based, HTS, luciferase reporter; NIH 3T3 STAT1-luciferase reporter, IFN-gamma, luminescence; inhibition, % at 5.5 µM; 200,000 compounds, 0.35% hits; AID 920, 2007;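 active means inhibition above a set limit, the mean inhibition across all tested compounds plus 3 SD, cut at about 34% in these data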;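 further: 0% = IFN-gamma with DMSO and 100% = IFN-gamma with 300 µM nifuroxazide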
H9c2 TAG inh: inhibitors of triacylglycerol accumulation, primary screen, cell-based, uHTS, fluorescence, H9c2. 230,000 compounds, 0.66% hits. inhibition, % at 12.5 µM. H9c2 cells, Nile Red lipid (TAG) fluorescence; cells loaded with 200 µM oleic acid. AID 651582, 2012;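 active means pattern-corrected inhibition of lipid staining of at least 50% with the nuclear-stain viability signal not falling by more than 50%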;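 further: 0% = DMSO wells and 100% = triacsin C control wells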
STAT3 inh-1: IL-6 driven STAT3 reporter inhibitors, primary screen, U3A cells, luciferase, luminescence, MLSCN library; inhibition, % at 5.5 µM; IL-6 STAT3-luciferase reporter; host cell line lacks STAT1; 190,000 compounds, 0.89% hits; AID 862, 2007;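 active means inhibition above the mean inhibition across all screened compounds plus 3 SD, cut at about 44% in these data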;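 further: 0% = DMSO only wells and 100% = 100 µM nifuroxazide control wells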
PPC-1+TRAIL kill: compounds killing PPC-1 cancer cells with TRAIL present, primary screen, TRAIL potentiator project, ATPLite luminescence, uHTS. PPC-1 cells + TRAIL, ATPLite viability luminescence. cell killing (% activity), % at 4 µM or 5 µM. 220,000 compounds, 0.41% hits. AID 1443, 2008;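 active means cell killing above 50% in the first pass at 4 µM, then a duplicate retest at 5 µM averaging 50% or more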;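 further: plate controls were cells with TRAIL plus DMSO for no effect and medium-only wells lacking cells for full effect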
Hep lipid drop: inhibitors of hepatocyte lipid droplet formation, primary screen, imaging, high-throughput imaging, BODIPY stain. AID 1656, 2009. 240,000 compounds, 0.4% hits. AML12 mouse hepatocytes, oleate lipid droplets. inhibition, % at 6.5 µM;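 active means lipid droplet intensity inhibited by at least 50%, with more than 500 cells counted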
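Material: mouse AML12 hepatocyte cell line, fixed after treatment; Timing: compound with oleate, overnight; Technique: high-content imaging of BODIPY-stained droplets and DAPI nuclei; Probe or stimulus: oleate, 100 µM final; Dosing: compound at 6.5 µM only.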
STAT3 inh-2: STAT3 reporter inhibitors, retest of hits, confirmation, U3A cells, luciferase, luminescence. shares compounds with STAT3 inh-1. IL-6 STAT3 luciferase reporter; cell line lacks STAT1. inhibition, % at 5.7 µM. 1,200 compounds, 45% hits. AID 1265, 2008;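 active means inhibition above the hit cutoff computed for the primary STAT3 screen, cut at about 44% in these data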;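 further: 0% = IL-6 plus DMSO and 100% = IL-6 plus nifuroxazide control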
NFkB inh 2: NF-kB reporter inhibitors in human cells, confirmation, counter-screen for STAT3 inhibitor project, cell-based, HEK293T, luciferase, TNF-alpha stimulus | inhibition, % at 5.7 µM | TNF-alpha induced | shares compounds with STAT3 inh-1 | 1,200 compounds, 36% hits;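 active means inhibition above the mean of solvent-only control wells plus 3 SD, cutoff set per campaign, cut at about 13% in these data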;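 further: 0% = TNF-alpha with DMSO and 100% = TNF-alpha with MG high control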
STAT1 inh STAT3c: STAT1 reporter inhibitors, IFN-gamma induced, confirmation, counter-screen for STAT3 inhibitor project, cell-based, NIH 3T3, luciferase luminescence. shares compounds with STAT3 inh-1. NIH 3T3 STAT1-luciferase reporter. inhibition, % at 5.7 µM. 1,200 compounds, 27% hits;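 active means inhibition above the mean plus 3 SD of solvent-only control wells, limit set per screening run, cut at about 16% in these data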;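 further: 0% = DMSO with IFN-gamma and 100% = nifuroxazide control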
* = called active by the depositor. A selection: hits, their analogues and other compounds. The true share with any hit is near 1.5%.

CCN(CC)C(=O)C1=C(C)N(CCCN2CCCC2=O)C(=O)C(CC(=O)NC2CCCCC2)C1 (stereo unspecified) was read as H9c2 TAG inh 1.
For CCCNC(=O)CSCc1nc(-c2ccc(SC)cc2)oc1C the results were Platelet DG rel 1, STAT1 inh 13, H9c2 TAG inh 10, STAT3 inh-1 17, PPC-1+TRAIL kill 17 and Hep lipid drop -9.
Screening COc1ccc(Nc2nc(Nc3ccc(OC)cc3)nc(-n3[nH]c(=O)c(C)c3C)n2)cc1 returned Platelet DG rel -1, STAT1 inh 2, H9c2 TAG inh 57*, STAT3 inh-1 16 and PPC-1+TRAIL kill 23.
Screening Cc1cc(C(=O)COC(=O)c2n[nH]c3ccccc23)c(C)n1C returned Platelet DG rel -2, STAT1 inh -33, H9c2 TAG inh 43, STAT3 inh-1 53*, PPC-1+TRAIL kill 30, Hep lipid drop -2, STAT3 inh-2 6, NFkB inh 2 -14 and STAT1 inh STAT3c -83.
Screening C[C@@H]1CN([C@H](C)CO)C(=O)CCCn2nncc2CO[C@H]1CN(C)Cc1ccc2c(c1)OCCO2 returned H9c2 TAG inh 0.
For Cc1nc(NCc2ccccn2)c2ccccc2n1 the results were Platelet DG rel 3, STAT1 inh 18, STAT3 inh-1 49*, PPC-1+TRAIL kill 19, Hep lipid drop 1, STAT3 inh-2 32, NFkB inh 2 1 and STAT1 inh STAT3c 12.
Screening Cc1ccc2c(c1)sc(=NC(=O)C1CC1)n2C returned Platelet DG rel 1, H9c2 TAG inh -11, PPC-1+TRAIL kill 23 and Hep lipid drop 0.
For CCOC(=O)c1c(C)nsc1NC(=O)C1(C)CCN1C(=O)CC (stereo unspecified) the results were H9c2 TAG inh 0.
N/C(=N\N=C\c1ccc2c(c1)OCO2)c1nonc1N was read as Platelet DG rel 38, STAT1 inh -34, STAT3 inh-1 54*, PPC-1+TRAIL kill 19, Hep lipid drop -2, STAT3 inh-2 33, NFkB inh 2 -14 and STAT1 inh STAT3c -98.
Screening Cc1ccc(NC(=O)Nc2ccnc(-c3cccnc3)n2)cc1 returned Platelet DG rel 11, STAT1 inh 19, H9c2 TAG inh 25, STAT3 inh-1 66*, PPC-1+TRAIL kill 20, Hep lipid drop -14, STAT3 inh-2 70*, NFkB inh 2 1 and STAT1 inh STAT3c 23*.
Screening O=C(NC(c1ccc(F)cc1)c1ccc2ccccc2n1)C1CCN(Cc2cccc(C(F)(F)F)c2)CC1 (stereo unspecified) returned H9c2 TAG inh 0.
`Cn1nc(CC(=O)Nc2ccc(N3CCN(C(=O)OC(C)(C)C)CC3)cc2)c2ccccc2c1=O` gave Platelet DG rel 2, STAT1 inh 25, H9c2 TAG inh -28, STAT3 inh-1 80*, PPC-1+TRAIL kill 12, Hep lipid drop 18, STAT3 inh-2 83*, NFkB inh 2 32* and STAT1 inh STAT3c 22*.
For CN(C(=O)c1cccc(NC(=O)Cc2cccc(NC(=O)C3CCCN(C(=O)C4CCCCC4)C3)c2)c1)C1CCC1 (stereo unspecified) the results were H9c2 TAG inh 20.
For COc1cc2c(cc1OC)C(c1ccc(-c3ccc(Cl)cc3Cl)o1)=NCC2 the results were Platelet DG rel -1, STAT1 inh 5, STAT3 inh-1 63*, PPC-1+TRAIL kill 15, STAT3 inh-2 53*, NFkB inh 2 16* and STAT1 inh STAT3c -3.
`CN(Cc1ccccc1NCC(=O)Nc1ccccc1C#N)C1CCCCC1` gave Platelet DG rel -3, STAT1 inh 7, H9c2 TAG inh 8, STAT3 inh-1 -27, PPC-1+TRAIL kill 15 and Hep lipid drop -15.
`c1ccc(-c2noc(-c3ccc4ccccc4c3)n2)cc1` gave Platelet DG rel 17, STAT1 inh -56, STAT3 inh-1 57*, PPC-1+TRAIL kill 22, STAT3 inh-2 0, NFkB inh 2 11 and STAT1 inh STAT3c -89.
Cc1nn(Cc2ccc(Cl)cc2Cl)c(C)c1NC(=O)C1C2CCC(O2)C1C(=O)O (stereo unspecified) was read as Platelet DG rel -2, STAT1 inh 17, H9c2 TAG inh -27, STAT3 inh-1 47*, PPC-1+TRAIL kill 18, Hep lipid drop -27, STAT3 inh-2 27, NFkB inh 2 4 and STAT1 inh STAT3c 10.
`O=C(NCc1cccc(C(F)(F)F)c1)c1c[nH]c(=O)s1` gave H9c2 TAG inh 18.
CCC(=O)N1CCN(c2ccc(NC(=O)c3cc4ccccc4o3)cc2Cl)CC1 was read as Platelet DG rel 3, STAT1 inh 8, H9c2 TAG inh 46, STAT3 inh-1 49*, PPC-1+TRAIL kill 25, Hep lipid drop 9, STAT3 inh-2 34, NFkB inh 2 -3 and STAT1 inh STAT3c -14.
`Cc1cc(/C=C2\Sc3ccccc3N2C)cc(C)[n+]1CC1CCCO1` (stereo unspecified) gave STAT1 inh 22, STAT3 inh-1 83*, PPC-1+TRAIL kill 33, Hep lipid drop -103, STAT3 inh-2 84*, NFkB inh 2 20* and STAT1 inh STAT3c 11.
`Cc1nc(CN(C)C(=O)c2cc(COc3ccc4ncccc4c3)on2)cs1` gave Platelet DG rel 5, STAT1 inh 27, H9c2 TAG inh -8, STAT3 inh-1 71*, PPC-1+TRAIL kill 0, Hep lipid drop -32, STAT3 inh-2 62*, NFkB inh 2 19* and STAT1 inh STAT3c 24*.
Screening CCCN1CCN(CCCNC(=O)CN2C(=O)COc3ccc(C(C)(C)C)cc32)CC1 returned H9c2 TAG inh 5.
Screening Nc1cccc(-c2nc3ccccc3[nH]2)c1 returned Platelet DG rel 1, STAT1 inh -23, STAT3 inh-1 -13, PPC-1+TRAIL kill 23 and Hep lipid drop -4.
